Measured values from ChEMBL document CHEMBL4118208, “Design, synthesis and molecular modeling of new 4-phenylcoumarin derivatives as tubulin polymerization inhibitors targeting MCF-7 breast cancer cells” (Bioorg Med Chem, 2018).
Converted amounts (≈) assume the structure as drawn.

Assays:
MCF7 [1] = assay: Growth inhibition of human MCF7 cells at 100 ug/ml after 48 hrs by MTT assay relative to control; assay type: functional; details: MCF7, 48 h, read-out: GI
In short: (§1)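 Preliminary screen at 100 µg/mL against MCF-7 and normal BJ-1 cells. Values are % inhibition, given as the mean of 3 replicate samples with standard deviation.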

MCF7 [2] = assay: Growth inhibition of human MCF7 cells after 48 hrs by MTT assay; assay type: functional, cell-based; details: MCF7, 48 h
MCF7 [3] = assay: Cell cycle arrest in human MCF7 cells assessed as apoptotic cells at 11.1 ug/ml after 24 hrs by PI staining based flow cytometry (reference value: 0.64%); assay type: functional
MCF7 [4] = assay: Induction of apoptosis in human MCF7 cells assessed as early apoptotic cells at 11.1 ug/ml after 24 hrs by Annexin V-FITC/PI staining based flow cytometry (reference value: 0.18%); assay type: functional
In short: (§2)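 MCF-7 cells treated at 11.1 µg/mL for 24 h, then labelled with annexin V-FITC and propidium iodide. Green (FITC) and red (PI) fluorescence are read by flow cytometry. Early apoptosis is scored as annexin V+/PI−, late as annexin V+/PI+. DMSO serves as negative control.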

MCF7 [5] = assay: Induction of apoptosis in human MCF7 cells assessed as late apoptotic cells at 11.1 ug/ml after 24 hrs by Annexin V-FITC/PI staining based flow cytometry (reference value: 0.09%); assay type: functional; in short: as §2
MCF7 [6] = assay: Cell cycle arrest in human MCF7 cells assessed as accumulation at G2/M phase at 11.1 ug/ml after 24 hrs by PI staining based flow cytometry relative to control; assay type: functional
MCF7 [7] = assay: Cell cycle arrest in human MCF7 cells assessed as accumulation at G1 phase at 11.1 ug/ml after 24 hrs by PI staining based flow cytometry (reference value: 61.31%); assay type: functional
[8] = Growth inhibition of human hTERT-BJ1 cells at 100 ug/ml after 48 hrs by MTT assay relative to control; assay type: cell-based, hTERT-BJ; details: read-out: GI; in short: as §1
MCF7 [9] = assay: Cell cycle arrest in human MCF7 cells assessed as accumulation at S phase at 11.1 ug/ml after 24 hrs by PI staining based flow cytometry (reference value: 30.1%); assay type: functional
Tubulin beta-5 chain [10] = molecular target: T1, Tubulin beta-5 chain (Homo sapiens, UniProt P07437); assay: Inhibition of tubulin beta polymerization in human MCF7 cells after 18 to 24 hrs by ELISA based spectrophotometric analysis; assay type: cell-based
MCF7 [11] = assay: Cell cycle arrest in human MCF7 cells assessed as accumulation at G2 phase at 11.1 ug/ml after 24 hrs by PI staining based flow cytometry (reference value: 8.59%); assay type: functional
MCF7 [12] = assay: Induction of apoptosis in human MCF7 cells assessed as viable cells at 11.1 ug/ml after 24 hrs by Annexin V-FITC/PI staining based flow cytometry (reference value: 97.24%); assay type: functional; details: MCF7, 24 h, read-out: Activity; in short: as §2
MCF7 [13] = assay: Cell cycle arrest in human MCF7 cells assessed as accumulation at pre-G1 phase at 11.1 ug/ml after 24 hrs by PI staining based flow cytometry relative to control; assay type: functional
MCF7 [14] = assay: Induction of apoptosis in human MCF7 cells assessed as necrotic cells at 11.1 ug/ml after 24 hrs by Annexin V-FITC/PI staining based flow cytometry (reference value: 0.37%); assay type: functional; in short: as §2
MCF7 [15] = assay: Induction of apoptosis in human MCF7 cells assessed as increase in caspase 7 levels at 11.1 ug/ml after 24 hrs by ELISA relative to control; assay type: functional
In short: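 Caspase-7 level is measured in MCF-7 cells after treatment at 11.1 µg/mL for 24 h and reported as concentration. Doxorubicin is used as reference.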

Tubulin beta-5 chain [16] = molecular target: T1, Tubulin beta-5 chain; assay: Potency index, ratio of colchicine IC50 to compound IC50 for tubulin beta polymerization in human MCF7 cells; assay type: cell-based

T1 sequence (P07437 whole entry): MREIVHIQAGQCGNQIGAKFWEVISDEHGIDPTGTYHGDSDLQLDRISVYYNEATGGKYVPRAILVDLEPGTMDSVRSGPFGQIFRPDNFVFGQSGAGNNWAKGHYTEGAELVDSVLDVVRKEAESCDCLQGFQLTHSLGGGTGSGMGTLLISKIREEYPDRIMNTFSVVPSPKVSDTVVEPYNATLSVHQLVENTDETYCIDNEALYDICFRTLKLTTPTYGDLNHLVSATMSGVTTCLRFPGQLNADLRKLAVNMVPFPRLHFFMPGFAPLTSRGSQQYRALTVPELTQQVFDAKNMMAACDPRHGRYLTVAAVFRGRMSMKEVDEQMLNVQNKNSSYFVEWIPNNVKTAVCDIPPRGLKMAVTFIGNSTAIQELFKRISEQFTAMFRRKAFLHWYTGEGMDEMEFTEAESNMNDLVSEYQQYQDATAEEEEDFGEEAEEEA

IC50 (MCF7 [2]) [mg/L]	SMILES	inhibition of growth at 100 µg/mL (MCF7 [1]) [%]	also measured
36.9 (≈ 87.5 µM)	Cc1cs/c(=N\NC(=O)COc2ccc3c(-c4ccccc4)cc(=O)oc3c2)n1C	> 70	–
78 (≈ 179 µM)	CCn1c(C)cs/c1=N\NC(=O)COc1ccc2c(-c3ccccc3)cc(=O)oc2c1	> 70	–
9.3 (≈ 19.2 µM)	Cn1c(-c2ccccc2)cs/c1=N\NC(=O)COc1ccc2c(-c3ccccc3)cc(=O)oc2c1	> 70	–
38.1 (≈ 88 µM)	O=C(COc1ccc2c(-c3ccccc3)cc(=O)oc2c1)N/N=C/c1ccc(Cl)cc1	76.5	–
42 (≈ 76.2 µM)	O=C(COc1ccc2c(-c3ccccc3)cc(=O)oc2c1)NN1C(=O)CSC1c1ccc(Br)cc1 (configuration not stated)	> 70	–
4.3 (≈ 8.8 µM)	COc1cc(/C=N/NC(=O)COc2ccc3c(-c4ccccc4)cc(=O)oc3c2)cc(OC)c1OC	90.7	–
25.2 (≈ 81.2 µM)	NNC(=O)COc1ccc2c(-c3ccccc3)cc(=O)oc2c1	> 70	–
16.7 (≈ 32.9 µM)	O=C(COc1ccc2c(-c3ccccc3)cc(=O)oc2c1)NN1C(=O)CSC1c1ccc(Cl)cc1 (configuration not stated)	> 70	Ratio IC50 (Tubulin beta-5 chain [16]): 2.4; inhibition at 48 h, 100 ug/ml [8]: 26.9%; IC50 (Tubulin beta-5 chain [10]): 2.89 µM

The remaining lines, values behind:

SMILES	IC50 (MCF7 [2]) [mg/L]	inhibition of growth at 100 µg/mL (MCF7 [1]) [%]	also measured
O=C(COc1ccc2c(-c3ccccc3)cc(=O)oc2c1)N/N=C/c1ccc(Br)cc1	–	67.8	–
CCN/C(=N\NC(=O)COc1ccc2c(-c3ccccc3)cc(=O)oc2c1)SC(C)C(=O)OCC (configuration not stated)	–	67.1	–
CC(=O)c1s/c(=N\NC(=O)COc2ccc3c(-c4ccccc4)cc(=O)oc3c2)n(C)c1C	42 (≈ 90.6 µM)	> 70	–
O=C(COc1ccc2c(-c3ccccc3)cc(=O)oc2c1)NN1C(=O)CSC1c1ccc(F)cc1 (configuration not stated)	11.1 (≈ 22.6 µM)	> 70	Activity (MCF7 [3]): 18.31%; Activity (MCF7 [4]): 5.49%; Activity (MCF7 [5]): 10.63%; fold change (FC) (MCF7 [6]): 5; Activity (MCF7 [7]): 38.36%; inhibition at 48 h, 100 ug/ml [8]: 13.2%; Activity (MCF7 [9]): 18.05%; IC50 (Tubulin beta-5 chain [10]): 9.37 µM; Activity (MCF7 [11]): 43.59%; viability at 11.1 µg/mL (MCF7 [12]): 79.8%; fold change (FC) (MCF7 [13]): 28.6; Activity (MCF7 [14]): 2.19%; fold change (FC) (MCF7 [15]): 3.237
CCOC(=O)C(S/C(=N/NC(=O)COc1ccc2c(-c3ccccc3)cc(=O)oc2c1)NC)C(C)=O (configuration not stated)	30.6 (≈ 59.8 µM)	> 70	–
COc1cc(C2SCC(=O)N2NC(=O)COc2ccc3c(-c4ccccc4)cc(=O)oc3c2)cc(OC)c1OC (configuration not stated)	21.2 (≈ 37.7 µM)	86.4	inhibition at 48 h, 100 ug/ml [8]: 16.8%; IC50 (Tubulin beta-5 chain [10]): 6.13 µM
COc1ccc(C2SCC(=O)N2NC(=O)COc2ccc3c(-c4ccccc4)cc(=O)oc3c2)cc1 (configuration not stated)	–	64.4	–
COc1ccc(/C=N/NC(=O)COc2ccc3c(-c4ccccc4)cc(=O)oc3c2)cc1OC	–	48.9	–
CCOC(=O)C(C)S/C(=N/NC(=O)COc1ccc2c(-c3ccccc3)cc(=O)oc2c1)NC (configuration not stated)	37 (≈ 76.5 µM)	> 70	–
CCN/C(=N\NC(=O)COc1ccc2c(-c3ccccc3)cc(=O)oc2c1)SC(C(C)=O)C(=O)OCC (configuration not stated)	41.9 (≈ 79.7 µM)	> 70	–
CCn1c(C)c(C(C)=O)s/c1=N\NC(=O)COc1ccc2c(-c3ccccc3)cc(=O)oc2c1	28 (≈ 58.6 µM)	> 70	–
COc1ccc(C2SCC(=O)N2NC(=O)COc2ccc3c(-c4ccccc4)cc(=O)oc3c2)cc1OC (configuration not stated)	–	63.3	–
O=C(COc1ccc2c(-c3ccccc3)cc(=O)oc2c1)N/N=C/c1ccc(F)cc1	–	65.5	–
COc1ccc(/C=N/NC(=O)COc2ccc3c(-c4ccccc4)cc(=O)oc3c2)cc1	–	46.3	–
CCn1c(-c2ccccc2)cs/c1=N\NC(=O)COc1ccc2c(-c3ccccc3)cc(=O)oc2c1	10.6 (≈ 21.3 µM)	> 70	–
